Measurements gathered from unrelated publications.
Lines come from different studies, so protocols differ.

| SMILES | cell line | assay | setting | IC50 [µM] |
| --- | --- | --- | --- | --- |
| Cc1ccc2nc(-c3cccc(O)c3)[nH]c2c1 | human Rhabdomyosarcoma cell | cell growth or viability, MTT | 48 h | 19.3 |
| COCCCN1C(/C=C/c2cccnc2)=CC(=O)CC1c1cccnc1 (stereo not shown) | CHO-K1 | cell growth or viability, SRB | 72 h | > 75 |
| O=C(/C=C(O)/C=C/c1ccccn1)/C=C/c1c[nH]c2ccccc12 | CHO-K1 | cell growth or viability, SRB | 72 h | 34.7 |
| O=C(O)Cc1ccccc1Nc1c(Cl)cccc1Cl | RAW264.7 | IL-6 release, inhibitor | LPS-stimulated | 10.2 |
| COc1cc(/C=C/C(=O)CC(=O)/C=C/c2ccc(O)c(OC)c2)ccc1O | CHO-K1 | cell growth or viability, SRB | 72 h | 33.5 |
| Fc1ccc(-c2nc3ccccc3n2Cc2ccccc2)cc1 | human Rhabdomyosarcoma cell | cell growth or viability, MTT |  | 28 |
| C(=C\c1c[nH]c2ccccc12)/c1cc(/C=C/c2cccs2)[nH]n1 | CHO-K1 | cell growth or viability, SRB | 72 h | 16.2 |
| CSc1ccc(-c2nc3ccc(C)cc3[nH]2)cc1 | human Rhabdomyosarcoma cell | cell growth or viability, MTT | 48 h | 39 |
| CC(C)C[C@H](NC(=O)[C@H](Cc1ccccc1)NC(=O)c1cnccn1)B(O)O | OV56 | cell growth or viability, ATP luminescence |  | 0.011 |
| COc1cc(/C=C/c2cc(/C=C/c3cccc4cnccc34)[nH]n2)ccc1O | CHO-K1 | cell growth or viability, MTT | 72 h | 8.4 |
